# Measurements taken from ChEMBL document CHEMBL3244382, “Structural requirements for antileukemic activity among the naturally occurring and semisynthetic maytansinoids” (J Med Chem, 1978).
# Calls of active or inactive are those of the source.
# Assays:
# Mus musculus [1] = assay: Toxicity in PS mouse allografted with mouse P388 cells assessed as change in body weight at 12.5 ug/kg relative to control; assay type: organism-based; settings: in vivo, 0.0125 mg/kg
# Procedure, shortened: (§1)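 P388 (PS) leukemia in mice, 6 mice per dose group. Weight change is the difference in grams between treated and control animals. Survivors are recorded on toxicity day, normally 4 days after the first injection.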
# Mus musculus [2] = assay: Toxicity in PS mouse allografted with mouse P388 cells assessed as survival at 3.1 ug/kg after 4 days; assay type: organism-based; settings: in vivo, 0.0031 mg/kg, 96 h
# Procedure, shortened: (§2)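 PS (P388) leukemic mice, six started per dose group. Toxicity scored as survivors on the toxicity day over the number of mice started. The toxicity day is normally 4 days after the first injection.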
# Mus musculus [3] = assay: Toxicity in PS mouse allografted with mouse P388 cells assessed as change in body weight at 400 ug/kg relative to control; assay type: organism-based; settings: in vivo, 0.4 mg/kg; procedure, shortened: as §1
# Mus musculus [4] = assay: Toxicity in PS mouse allografted with mouse P388 cells assessed as survival at 25 ug/kg after 4 days; assay type: organism-based; settings: in vivo, 0.025 mg/kg, 96 h; procedure, shortened: as §2
# P388 [5] = assay: Antitumor activity against mouse P388 cells allografted in PS mouse assessed as median survival time at 3.1 ug/kg relative to control; assay type: functional
# Procedure, shortened: (§3)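 P388 leukemia (PS) in mice, six mice started per dose group. Read-out is T/C: median survival time of the treated group divided by that of the untreated control group, expressed as a percent. The NIH protocol counts a compound as active when T/C > 125%.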
# KB = assay: Cytotoxicity against human KB cells; assay type: functional; settings: read-out: ED50 (the source's name)
# P388 [6] = assay: Antitumor activity against mouse P388 cells allografted in PS mouse assessed as median survival time at 6.2 ug/kg relative to control; assay type: functional; procedure, shortened: as §3
# P388 [7] = assay: Antitumor activity against mouse P388 cells allografted in PS mouse assessed as median survival time at 50 ug/kg relative to control; assay type: functional; procedure, shortened: as §3
# Mus musculus [8] = assay: Toxicity in PS mouse allografted with mouse P388 cells assessed as survival at 100 ug/kg after 4 days; assay type: organism-based; settings: in vivo, 0.1 mg/kg, 96 h; procedure, shortened: as §2
# P388 [9] = assay: Antitumor activity against mouse P388 cells allografted in PS mouse assessed as median survival time at 100 ug/kg relative to control; assay type: functional; procedure, shortened: as §3
# Mus musculus [10] = assay: Toxicity in PS mouse allografted with mouse P388 cells assessed as change in body weight at 1.6 ug/kg relative to control; assay type: organism-based; settings: in vivo, 0.0016 mg/kg; procedure, shortened: as §1
# Mus musculus [11] = assay: Toxicity in PS mouse allografted with mouse P388 cells assessed as change in body weight at 25 ug/kg relative to control; assay type: organism-based; settings: in vivo, 0.025 mg/kg; procedure, shortened: as §1
# Mus musculus [12] = assay: Toxicity in PS mouse allografted with mouse P388 cells assessed as survival at 1.6 ug/kg after 4 days; assay type: organism-based; settings: in vivo, 0.0016 mg/kg, 96 h; procedure, shortened: as §2
# Mus musculus [13] = assay: Toxicity in PS mouse allografted with mouse P388 cells assessed as change in body weight at 50 ug/kg relative to control; assay type: organism-based; settings: in vivo, 0.05 mg/kg; procedure, shortened: as §1
# Mus musculus [14] = assay: Toxicity in PS mouse allografted with mouse P388 cells assessed as survival at 6.2 ug/kg after 4 days; assay type: organism-based; settings: in vivo, 0.0062 mg/kg, 96 h; procedure, shortened: as §2
# Mus musculus [15] = assay: Toxicity in PS mouse allografted with mouse P388 cells assessed as change in body weight at 3.1 ug/kg relative to control; assay type: organism-based; settings: in vivo, 0.0031 mg/kg; procedure, shortened: as §1
# Tubulin (Homo sapiens) = Tubulin (Homo sapiens) (UniProt P68371+Q9H4B7+P0DPH7+P68366+Q13509+Q71U36+P04350+Q3ZCM7+P07437+P68363+Q9BQE3+Q6PEY2+Q13885+Q9BVA1+Q9BUF5); assay: Inhibition of brain tubulin polymerization (unknown origin) at 37 degC by spectrophotometry
# P388 [16] = assay: Antitumor activity against mouse P388 cells allografted in PS mouse assessed as median survival time at 400 ug/kg relative to control; assay type: functional; procedure, shortened: as §3
# Mus musculus [17] = assay: Toxicity in PS mouse allografted with mouse P388 cells assessed as change in body weight at 100 ug/kg relative to control; assay type: organism-based; settings: in vivo, 0.1 mg/kg; procedure, shortened: as §1
# Mus musculus [18] = assay: Toxicity in PS mouse allografted with mouse P388 cells assessed as change in body weight at 200 ug/kg relative to control; assay type: organism-based; settings: in vivo, 0.2 mg/kg; procedure, shortened: as §1
# Mus musculus [19] = assay: Toxicity in PS mouse allografted with mouse P388 cells assessed as survival at 12.5 ug/kg after 4 days; assay type: organism-based; settings: in vivo, 0.0125 mg/kg, 96 h; procedure, shortened: as §2
# Paracentrotus lividus = assay: Antimitotic activity against sea urchin eggs assessed as drug level causing inhibition of mitosis; assay type: functional; settings: Egg
# P388 [20] = assay: Antitumor activity against mouse P388 cells allografted in PS mouse assessed as median survival time at 12.5 ug/kg relative to control; assay type: functional; procedure, shortened: as §3
# P388 [21] = assay: Antitumor activity against mouse P388 cells allografted in PS mouse assessed as median survival time at 25 ug/kg relative to control; assay type: functional; procedure, shortened: as §3
# Mus musculus [22] = assay: Toxicity in PS mouse allografted with mouse P388 cells assessed as survival at 400 ug/kg after 4 days; assay type: organism-based; settings: in vivo, 0.4 mg/kg, 96 h; procedure, shortened: as §2
# Mus musculus [23] = assay: Toxicity in PS mouse allografted with mouse P388 cells assessed as change in body weight at 6.2 ug/kg relative to control; assay type: organism-based; settings: in vivo, 0.0062 mg/kg; procedure, shortened: as §1
# Mus musculus [24] = assay: Toxicity in PS mouse allografted with mouse P388 cells assessed as survival at 50 ug/kg after 4 days; assay type: organism-based; settings: in vivo, 0.05 mg/kg, 96 h; procedure, shortened: as §2
# P388 [25] = assay: Antitumor activity against mouse P388 cells allografted in PS mouse assessed as median survival time at 200 ug/kg relative to control; assay type: functional; procedure, shortened: as §3
# Mus musculus [26] = assay: Toxicity in PS mouse allografted with mouse P388 cells assessed as survival at 200 ug/kg after 4 days; assay type: organism-based; settings: in vivo, 0.2 mg/kg, 96 h; procedure, shortened: as §2
# P388 [27] = assay: Antitumor activity against mouse P388 cells allografted in PS mouse assessed as median survival time at 1.6 ug/kg relative to control; assay type: functional; procedure, shortened: as §3
SMILES,Activity (Mus musculus [1]),Activity (Mus musculus [2]),Activity (Mus musculus [3]),Activity (Mus musculus [4]),T/C (P388 [5]),EC50 (KB),T/C (P388 [6]),T/C (P388 [7]),Activity (Mus musculus [8]),T/C (P388 [9]),Activity (Mus musculus [10]),Activity (Mus musculus [11]),Activity (Mus musculus [12]),Activity (Mus musculus [13]),Activity (Mus musculus [14]),Activity (Mus musculus [15]),inhibition (Tubulin (Homo sapiens)),T/C (P388 [16]),Activity (Mus musculus [17]),Activity (Mus musculus [18]),further results
CCCS[C@]12C[C@H](OC(=O)N1)[C@@H](C)[C@@H]1O[C@@]1(C)[C@@H](OC(=O)[C@H](C)N(C)C(=O)C(C)C)CC(=O)N(C)c1cc(cc(OC)c1Cl)C/C(C)=C/C=C/[C@H]2OC,0.6 g,Non-toxic,0.6 g,Non-toxic,97%,0.31 ng/mL,<80%,118%,Non-toxic,127%,0.8 g,0.7 g,Non-toxic,0.4 g,Non-toxic,0.6 g,Active,151%,-1.6 g,-2.4 g,Activity (Mus musculus [19]): Non-toxic; Activity (Paracentrotus lividus): 1 ×10⁻⁸ mol/L; T/C (P388 [20]): 95%; T/C (P388 [21]): 101%; Activity (Mus musculus [22]): Non-toxic; Activity (Mus musculus [23]): -0.1 g; Activity (Mus musculus [24]): Non-toxic; T/C (P388 [25]): 151%; Activity (Mus musculus [26]): Non-toxic; T/C (P388 [27]): 100%
CCO[C@]12C[C@H](OC(=O)N1)[C@@H](C)[C@@H]1O[C@@]1(C)[C@@H](OC(=O)[C@H](C)N(C)C(C)=O)CC(=O)N(C)c1cc(cc(OC)c1Cl)C/C(C)=C/C=C/[C@H]2OC,-0.3 g,Non-toxic,-0.6 g,Non-toxic,99%,11 ng/mL,99%,98%,Non-toxic,105%,-0.1 g,-0.3 g,Non-toxic,-0.8 g,Non-toxic,-0.7 g,Active,100%,-2 g,0.3 g,Activity (Mus musculus [19]): Non-toxic; Activity (Paracentrotus lividus): 1 ×10⁻⁷ mol/L; T/C (P388 [20]): 101%; T/C (P388 [21]): 116%; Activity (Mus musculus [22]): Non-toxic; Activity (Mus musculus [23]): -1.3 g; Activity (Mus musculus [24]): Non-toxic; T/C (P388 [25]): 98%; Activity (Mus musculus [26]): Non-toxic; T/C (P388 [27]): 99%
